# Results published in ChEMBL document CHEMBL4513216, “Probing the Open Global Health Chemical Diversity Library for Multistage-Active Starting Points for Next-Generation Antimalarials” (ACS Infect Dis, 2020).
# Assay: Toxicity liver stage against HepG2, at 10uM
# Format: cell-based
# Set-up: test concentration 10 uM, cell line HepG2-A16-CD81EGFP
# Details: human, HepG2-A16-CD81EGFP cells; read-out: INHIBITION
# Procedure, shortened: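 Uninfected HepG2-A16-CD81EGFP cells, 3 × 10^3 per well, 1536-well, plated on prespotted compound at 10 μM final, parasite-free screening media added to match infected plates; puromycin 10 μM positive, DMSO 0.5% negative; run in parallel with 48 h PbLuc assay at 37 °C, 5% CO2; viability by CellTiter-Glo luminescence, normalized to controls.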
row,Compound,cytotoxicity at 10 µM [%]
1,CN(CCc1ccccc1)Cc1nc(-c2cnccn2)no1,-0.911
2,CCCN1CCN(C(=O)CCn2cccc2)CC1,6.14
3,CCOc1ccccc1C(=O)N1CC(=O)N(C2CCC2)CC(O)C1 (stereo not drawn),2.55
4,NC(=O)[C@@H]1CN2CCN(C(=O)C3CC3)C[C@@H]2[C@H]1c1ccccc1,3.88
5,N#Cc1cccc(CN2CCO[C@@H]3CNC[C@@H]32)c1,8.94
6,O=C(NC1CC1)N1CCOC2(CCCN(c3cccc(F)c3)C2)C1 (stereo not drawn),4.23
7,CN(C)C(=O)N1CCCC2(CCN(Cc3ccc(Cl)c(F)c3)C2)C1 (stereo not drawn),7.07
8,CN1C2(CCN(Cc3ccc(F)cc3)C2)c2ccccc2S1(=O)=O (stereo not drawn),13.5
9,CC1=N[C@@]2(CC[C@@H]3CN(C(=O)NC(C)C)C[C@@H]32)C(=O)N1CC1CC1,7.1
10,Cn1cnc2c1C(COCc1cccnc1)N(Cc1ccccc1)CC2 (stereo not drawn),13.5
11,Cc1occc1C(=O)N1C[C@@H](C(=O)N2CCCCO2)C[C@H]2OCC[C@H]21,12.1
12,O=C(c1ccno1)N1CCO[C@]2(CCC[C@@H]2COCc2ccncc2)C1,10.2
13,c1cncc(CN2CCCn3nnc(CN4CCCCC4)c3C2)c1,12.8
14,O=C1CC(c2ccc(C(F)(F)F)cc2)c2c(n3ccsc3nc2=O)N1 (stereo not drawn),-1.4
15,CC(=O)c1cccc(NC(=O)Cn2cc(-c3ccccc3)ncc2=O)c1,-2.45
16,CN1CC(Oc2ccc(Cl)cc2)=NC(SCC(=O)Nc2ccccc2)=N1,-0.943
17,c1ccc(OCCCNCc2cccs2)nc1,-0.336
18,Cc1nc(N2CCCC2)ncc1-c1cc(O)n2ncnc2n1,10.6
19,CC(=O)N1CCN(c2cnccn2)CC(CO)C1 (stereo not drawn),3.03
20,CNc1nnc(SCc2nnc(C(C)(C)C)o2)s1,-1.05
21,Cc1nc(C)n(CC2CCCN2Cc2ccc(F)cc2C#N)n1 (stereo not drawn),-2.59
22,COC(=O)C1CCCN1C(=O)c1ccc(Br)cc1F (stereo not drawn),2.96

row,Compound,cytotoxicity at 10 µM [%]
1,CC(C)c1nnc2n1CCN(c1nc3ccccc3o1)C2,4.12
2,Cn1ccc(C(=O)Nc2nc(-c3ccc(Cl)cc3)n[nH]2)cc1=O,-12.3
3,CC(=O)N1CCCC(C(=O)N2CCC(=Cc3cccc(F)c3)CC2)C1 (stereo not drawn),12
4,CCC(C)NC(=O)CCNC(=O)c1c[nH]cc1-c1cccc(OC)c1 (stereo not drawn),6.98
5,COc1ccc(NC(=O)N(C)Cc2ccc(Br)o2)cn1,12
6,O=C(c1cc2c([nH]c1=O)CCC2)N1CCCCCC1c1ccncc1 (stereo not drawn),-9.31
7,CCN(CC1CCOC1)C(=O)CSCC(=O)Nc1ccc(C)cc1 (stereo not drawn),-7.04
8,CC(C)Oc1ncc(C(=O)N2CCC(CC(N)=O)CC2)cc1Cl,-9.47
9,CC(C)(C)c1n[nH]c(C2CN(C(=O)CCCn3cccn3)CCO2)n1 (stereo not drawn),-0.839
10,CC(C)C[C@H](NC(=O)CNC(=O)OC(C)(C)C)C(=O)OC(C)(C)C,11.9
11,CC(NC(=O)C1CCN(S(N)(=O)=O)CC1)c1cccc(OC(F)F)c1 (stereo not drawn),-8.5
12,COCC(=O)N1CCCC1c1cccc(C)c1C (stereo not drawn),-1.32
13,COc1ccc(C)cc1NC(=O)Cn1nc(C)c(C#N)c1N,-22.9
14,CC(NC(=O)Nc1nccs1)c1ccc(S(C)(=O)=O)cc1 (stereo not drawn),7.04
15,Cn1cccc1C(=O)NS(=O)(=O)c1cnn(-c2ccccc2F)c1,-7.83
16,Cn1cc(CNCCc2nccs2)c(-c2cccnc2)n1,1.83
17,CCOC1CCCN(C(=O)c2ccccc2NCc2cccnc2)C1 (stereo not drawn),0.595
18,O=S(=O)(NCCSc1nccn1C1CC1)c1ccccc1,-9.34
19,N#Cc1ccc(CN(CC(N)=O)Cc2cccc(F)c2)cc1,-2.01
20,CS(=O)(=O)CCC(=O)NC(Cc1ccccc1)C1CC1 (stereo not drawn),11.4
21,CN(CCc1ccc2c(c1)CCO2)CC1CCS(=O)(=O)C1 (stereo not drawn),7.33
22,CCCN(CC1CC1)C(=O)Cn1ccccc1=O,9.09

row,Compound,cytotoxicity at 10 µM [%]
1,Cc1cc(C(=O)N2CCn3cc(CN4CCCCC4)nc3C2)no1,-77.3
2,Cc1nnc([C@@H]2CC[C@@H]3[C@@H](CCN3S(C)(=O)=O)O2)o1,-79.1
3,CCN1C(=O)CO[C@@H]2CN(C(=O)C3CCOCC3)C[C@H]21,-78.2
4,Cc1cc(C(=O)N2CCC[C@]3(C[C@H](OCC4CC4)CO3)C2)no1,-78.8
5,CC(=O)N1CCC2(CCN(C(=O)c3ccc(F)c(C(F)(F)F)c3)C2)C1 (stereo not drawn),-76.1
6,CC(=O)NCC(=O)N1CCC2(CC1)CN(c1cccnc1)C(=O)CO2,3.76
7,O=C(C1CCOC1)N1C[C@H]2CN(Cc3nccs3)C[C@H]2C1 (stereo partly drawn),5.04
8,O=c1c(-c2ccnc(NC3CCOCC3)n2)cnc2sc(Cl)cn12,-0.962
9,COc1ccc(OC)c(C(C(=O)O)N2CCSCC2)c1 (stereo not drawn),-1.02
10,Cc1cc(C)cc(CCC(=O)NC(C)c2nnn[nH]2)c1 (stereo not drawn),0.686
11,CCc1cn[nH]c1C1CCCN(C(=O)c2cnc(NC(C)C)nc2)C1 (stereo not drawn),-13.2
12,CN1CCC(n2nc(Cc3cccs3)nc2-c2ccncc2)CC1,-7.76
13,CC(C)N(C)C(=O)c1coc(CN2CCN(c3ccccc3F)CC2)n1,7.31
14,CC(C)n1cnnc1CN1C(=O)CCc2ccccc21,0.0849
15,CC(C)c1nc(CN(C)Cc2ccc(O)c(Cl)c2)cs1,-7.27
16,Cc1nccn1CCN(C)C(=O)C1CCN(C(=O)C2CCC2)CC1,-1.45
17,CC1(CCC(=O)N2CCC(n3cc(C4(O)CCCC4)nn3)CC2)CC1,-7.69
18,CC(C)c1cc(C2CCN(C(=O)Cn3cncn3)CC2)[nH]n1,3.65
19,Cc1[nH]c2ccc(CNc3cc(C#N)ccn3)cc2c1C,-8.4
20,Cc1cccc2cc(C(=O)N3CCSCC3)n(C)c12,6.25
21,CN1CCN(Cc2ccc(Cl)cc2)CC1C(=O)O (stereo not drawn),-2.31
22,COCc1noc(CN2C[C@H](C3CC3)[C@@H](N(C)C)C2)n1,1.31

row,Compound,cytotoxicity at 10 µM [%]
1,CCCS(=O)(=O)N1CCC2(CC1)CC(=O)N(Cc1cc(F)cc(F)c1)C2,8.78
2,Cc1ccc2nc(-c3nc4c([nH]3)CC(C)(C)CNC4=O)cn2c1,5.31
3,CCn1cc(CN(C)Cc2cnn(-c3ccc(F)cc3)c2)cn1,-5.44
4,Cc1nc(CNC(=O)c2cc(COc3ccccc3F)[nH]n2)n[nH]1,-7.42
5,Cc1cc(=O)[nH]c(=O)n1-c1cccc(Cl)c1Cl,-3.57
6,Cc1ccccc1CCC(=O)N1CCc2ncnc(NCCO)c2CC1,-21
7,Cc1csc2c(N3CCNC(C(=O)NCc4cccnc4)C3)ncnc12 (stereo not drawn),1.74
8,CN(CCCOc1ccccc1Cl)C(=O)CN1CCNC1=O,-0.2
9,Cc1cnn(C2CN(CC(=O)NCC(C)C)C2)c1,-1.33
10,Cc1cc(C)c(CNC(=O)NCC(O)c2ccccc2F)c(=O)[nH]1 (stereo not drawn),-0.185
11,COc1ccc(C(O)CNC(=O)NCc2c(C)cc(C)[nH]c2=O)cc1 (stereo not drawn),-2.99
12,O=C(NCc1ccccc1Cn1cncn1)C1CCCC1,-2.34
13,CN(C(=O)CN1CCC(NC(=O)c2cccs2)CC1)c1ccccc1,-8.55
14,O=C(NCc1cc[nH]n1)N1CCCC(N2CCCC2)C1 (stereo not drawn),-3.18
15,CCCc1n[nH]c(C2CN(C(=O)c3cccnc3N(C)C)CCO2)n1 (stereo not drawn),-2.91
16,CN1CC(C(=O)NCCOc2ccc3c(c2)OCO3)CC1=O (stereo not drawn),-4.35
17,COCCCN1CCC(N(Cc2noc(C)n2)C(C)=O)C1 (stereo not drawn),-4.22
18,Cn1cc(Cl)cc1C(=O)N1CCCN(Cc2ccccc2)CC1,-5.19
19,CCNc1cc2c(nn1)CCN(C(=O)c1cccnc1N(C)C)C2,-13.4
20,Cc1cc(NC(=O)CCN2CCCCC2Cn2cncn2)no1 (stereo not drawn),4.23
21,CCNC(c1ccc(CC)cc1)c1cccnc1 (stereo not drawn),-5.4
22,NC(=O)c1cc(C2CCCN(CCOCC(F)(F)F)C2)n[nH]1 (stereo not drawn),-11.8

row,Compound,cytotoxicity at 10 µM [%]
1,CC(C)(C)c1n[nH]c(C2CN(C(=O)c3ccsc3)CCO2)n1 (stereo not drawn),-12.3
2,c1cnn(C2CN(Cc3nc(-c4ccsc4)no3)C2)c1,-12.2
3,Cc1cc(NC(=O)NCc2ccccn2)n(C)n1,2.14
4,CN1CCCc2cc(CNC(=O)c3ccc(NC4CC4)nc3)ccc21,-3.03
5,Cc1ccc(CC(=O)N2CCCCC2c2nc(C)cs2)cn1 (stereo not drawn),2.6
6,O=C(NCc1ccco1)[C@@H]1CCO[C@@H]2CCN(c3ncccn3)C[C@H]21,-77.6
7,CCOCC1CN(C(=O)c2cscn2)Cc2cn(C)nc21 (stereo not drawn),-76.6
8,O=C(C[C@@H]1COC[C@H]2CN(CC3CC3)C[C@@H]12)N1CCCCO1,4.08
9,Cc1ccnc(OC[C@@]23CCO[C@@H]2CCN(c2ncc(F)cn2)C3)n1,10.9
10,CC(C)NC(=O)[C@H]1C[C@@H]2[C@@H](C1)OCCN2Cc1ccsc1,9.49
11,COCCNC(=O)[C@@H]1CN(Cc2sccc2C)C[C@H]2OCC[C@H]21,2.98
12,CC(C)NC(=O)[C@H]1C[C@@H]2[C@@H](C1)OCCN2Cc1nccs1,6.1
13,O=C1NC2(CCN(c3ncccn3)CC2)CC1c1cccnc1 (stereo not drawn),-71.4
14,COCCNC(=O)[C@@]12CCO[C@@H]1CCN(Cc1cc(C)on1)C2,-69.8
15,O=C(N1CCOCC1)[C@@]12CCO[C@@H]1CCN(C1CCC1)C2,3.33
16,CN(C)Cc1cnc2n1CCN(Cc1ccsc1)CC2,-10.4
17,O=C(c1cccc(F)c1)N1CCN2C[C@H](OCc3cccnc3)C[C@H]2C1,4.4
18,O=C(c1ccc(F)cc1)N1C[C@H]2CCC[C@@]2(COCc2ccncc2)C1,8.04
19,CCc1nccn1CC(=O)N1C[C@@H]2CC[C@H]1CN(S(=O)(=O)N(C)C)C2,-6.38
20,O=C(CSCC1CC1)N1C[C@H]2CC[C@@H](C1)N(Cc1ccccn1)C2=O,5
